The source made the active and inactive calls. The calls are words filed in the database; no cut-off is given here.
Legend:
[1] = test system: Mus musculus; assay: Effect on survival in BALB/c mouse infected with influenza A virus (A/duck/Minnesota/1525/1981 (H5N1)) at 300 mg/kg/day, po administered 4 hrs after infection relative to carboxymethyl cellulose; format: functional, organism-based
[2] = test system: Mus musculus; assay: Lowering of Arterial oxygen saturation decline in BALB/c mouse infected with influenza A virus (A/duck/Minnesota/1525/1981 (H5N1)) at 100 mg/kg/day, po twice daily for 5 days administered 1 hr after infection measured on day 11 relative to carboxymethyl cellulose; format: functional
Method in brief: (§1)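 Arterial oxygen saturation was measured by pulse oximeter, with the ear probe placed on the thigh and read after 30 s stabilization. Values were taken on day 11, 10 mice per group. Mice dead from infection were assigned 75%. Means were compared with CMC controls by t test.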

[3] = test system: Mus musculus; assay: Lowering of arterial oxygen saturation decline in BALB/c mouse infected with influenza A virus (A/duck/Minnesota/1525/1981 (H5N1)) at 3 mg/kg/day, po once daily for 5 days administered 1 hr after infection measured on day 11 relative to carboxymethyl cellulose; format: functional
[4] = test system: Mus musculus; assay: Effect on survival of BALB/c mouse infected with influenza A virus (A/duck/Minnesota/1525/1981 (H5N1)) at 33 mg/kg/day, po qid for 5 days administered 1 hr after infection relative to carboxymethyl cellulose; format: functional, organism-based
[5] = test system: Mus musculus; assay: Effect on survival in BALB/c mouse infected with influenza A virus (A/duck/Minnesota/1525/1981 (H5N1)) at 300 mg/kg/day, po administered 24 hrs after infection relative to carboxymethyl cellulose; format: functional, organism-based
[6] = test system: Mus musculus; assay: Lowering of arterial oxygen saturation decline in BALB/c mouse infected with influenza A virus (A/duck/Minnesota/1525/1981 (H5N1)) at 300 mg/kg/day, po qid for 5 days administered 84 hrs after infection measured on day 11 relative to carboxymethyl cellulose; format: functional
[7] = test system: Mus musculus; assay: Lowering of arterial oxygen saturation decline in BALB/c mouse infected with influenza A virus (A/duck/Minnesota/1525/1981 (H5N1)) at 300 mg/kg/day, po qid for 5 days administered 60 hrs after infection measured on day 11 relative to carboxymethyl cellulose; format: functional
[8] = test system: Mus musculus; assay: Effect on survival of BALB/c mouse infected with influenza A virus (A/duck/Minnesota/1525/1981 (H5N1)) at 300 mg/kg/day, po qid for 5 days administered 84 hrs after infection relative to carboxymethyl cellulose; format: functional, organism-based
[9] = test system: Mus musculus; assay: Lowering of arterial oxygen saturation decline in BALB/c mouse infected with influenza A virus (A/duck/Minnesota/1525/1981 (H5N1)) at 30 mg/kg/day, po once daily for 5 days administered 1 hr after infection measured on day 11 relative to carboxymethyl cellulose; format: functional
[10] = test system: Mus musculus; assay: Effect on survival of BALB/c mouse infected with influenza A virus (A/duck/Minnesota/1525/1981 (H5N1)) at 300 mg/kg/day, po twice daily for 5 days administered 1 hr after infection relative to carboxymethyl cellulose; format: functional, organism-based
[11] = test system: Mus musculus; assay: Lowering of Arterial oxygen saturation decline in BALB/c mouse infected with influenza A virus (A/duck/Minnesota/1525/1981 (H5N1)) at 300 mg/kg/day, po qid for 5 days administered 1 hr after infection measured on day 11 relative to carboxymethyl cellulose; format: functional; method in brief: as §1
[12] = test system: Mus musculus; assay: Effect on survival of BALB/c mouse infected with influenza A virus (A/duck/Minnesota/1525/1981 (H5N1)) at 300 mg/kg/day, po qid for 5 days administered 60 hrs after infection relative to carboxymethyl cellulose; format: functional, organism-based
[13] = test system: Mus musculus; assay: Lowering of Arterial oxygen saturation decline in BALB/c mouse infected with influenza A virus (A/duck/Minnesota/1525/1981 (H5N1)) at 33 mg/kg/day, po qid for 5 days administered 1 hr after infection measured on day 11 relative to carboxymethyl cellulose; format: functional
[14] = test system: Mus musculus; assay: Inhibition of increase in lung weight of BALB/c mouse infected with influenza A virus (A/duck/Minnesota/1525/1981 (H5N1)) at 100 mg/kg/day, po qid for 5 days administered 1 hr after infection measured on day 6 relative to carboxymethyl cellulose; format: functional
[15] = test system: Mus musculus; assay: Effect on survival in BALB/c mouse infected with influenza A virus (A/duck/Minnesota/1525/1981 (H5N1)) at 300 mg/kg/day, po administered 12 hrs after infection relative to carboxymethyl cellulose; format: functional, organism-based
[16] = test system: Mus musculus; assay: Lowering of Arterial oxygen saturation decline in BALB/c mouse infected with influenza A virus (A/duck/Minnesota/1525/1981 (H5N1)) at 300 mg/kg/day, po twice daily for 5 days administered 1 hr after infection measured on day 11 relative to carboxymethyl cellulose; format: functional
[17] = test system: Mus musculus; assay: Effect on survival in BALB/c mouse infected with influenza A virus (A/duck/Minnesota/1525/1981 (H5N1)) at 600 mg/kg/day, po administered 48 hrs after infection relative to carboxymethyl cellulose; format: functional, organism-based
[18] = test system: Mus musculus; assay: Effect on survival of BALB/c mouse infected with influenza A virus (A/duck/Minnesota/1525/1981 (H5N1)) at 3 mg/kg/day, po once daily for 5 days administered 1 hr after infection relative to carboxymethyl cellulose; format: functional, organism-based
[19] = test system: Mus musculus; assay: Effect on survival of BALB/c mouse infected with influenza A virus (A/duck/Minnesota/1525/1981 (H5N1)) at 300 mg/kg/day, po qid for 5 days administered 24 hrs after infection relative to carboxymethyl cellulose; format: functional, organism-based
[20] = test system: Influenza A virus; assay: Inhibition of Influenza A virus (A/gull/Pennsylvania/4175/83 (H5N1)) replication in MDCK cells by virus yield reduction assay; format: functional
[21] = test system: Mus musculus; assay: Effect on survival of BALB/c mouse infected with influenza A virus (A/duck/Minnesota/1525/1981 (H5N1)) at 100 mg/kg/day, po once daily for 5 days administered 1 hr after infection relative to carboxymethyl cellulose; format: functional, organism-based
[22] = test system: Mus musculus; assay: Effect on survival in BALB/c mouse infected with influenza A virus (A/duck/Minnesota/1525/1981 (H5N1)) at 600 mg/kg/day, po administered 4 hrs after infection relative to carboxymethyl cellulose; format: functional, organism-based
[23] = test system: Mus musculus; assay: Effect on survival in BALB/c mouse infected with influenza A virus (A/duck/Minnesota/1525/1981 (H5N1)) at 600 mg/kg/day, po administered 24 hrs after infection relative to carboxymethyl cellulose; format: functional, organism-based
[24] = test system: Mus musculus; assay: Lowering of Arterial oxygen saturation decline in BALB/c mouse infected with influenza A virus (A/duck/Minnesota/1525/1981 (H5N1)) at 30 mg/kg/day, po twice daily for 5 days administered 1 hr after infection measured on day 11 relative to carboxymethyl cellulose; format: functional; method in brief: as §1
[25] = test system: Mus musculus; assay: Lowering of arterial oxygen saturation decline in BALB/c mouse infected with influenza A virus (A/duck/Minnesota/1525/1981 (H5N1)) at 300 mg/kg/day, po qid for 5 days administered 48 hrs after infection measured on day 11 relative to carboxymethyl cellulose; format: functional
[26] = test system: Mus musculus; assay: Effect on survival of BALB/c mouse infected with influenza A virus (A/duck/Minnesota/1525/1981 (H5N1)) at 300 mg/kg/day, po qid for 5 days administered 36 hrs after infection relative to carboxymethyl cellulose; format: functional, organism-based

SMILES: NC(=O)c1nc(F)cnc1O [FAVIPIRAVIR]
- Activity [1]: Active
- Activity [2]: 84.2%
- Activity [3]: 75%
- Activity [4]: Active
- Activity [5]: Active
- Activity [6]: 81.7%
- Activity [7]: 84.6%
- Activity [8]: Active
- Activity [9]: 81.4%
- Activity [10]: Active
- Activity [11]: 88.6%
- Activity [12]: Active
- Activity [13]: 84.8%
- Activity [14]: 140 mg
- Activity [15]: Active
- Activity [16]: 86.9%
- Activity [17]: Active
- Activity [18]: inactive
- Activity [19]: Active
- EC90 [20]: 7.7 µM
- Activity [21]: Active
- Activity [22]: Active
- Activity [23]: Active
- Activity [24]: 79.8%
- Activity [25]: 87.1%
- Activity [26]: Active

— ChEMBL document CHEMBL1142087 (Antimicrob Agents Chemother, 2007)
